Assay results taken from ChEMBL document CHEMBL1136045, “Synthesis, in vitro receptor binding, and in vivo evaluation of fluorescein and carbocyanine peptide-based optical contrast agents” (J Med Chem, 2002).

What follows are compounds tested against Somatostatin receptor (assay: In vitro binding affinity of [111In]DTPA-[Y3]-octreotate to somatostatin receptor in the rat pancreatic tumor cell line, […]).
Outline: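 Competition binding on CA20948 rat pancreatic cell membranes with the tracer [111In]-DTPA-[Y3]-octreotate and increasing concentrations of unlabeled competitor. Incubation 90 min at room temperature, then filtration and buffer washes. Filter-bound radioactivity was gamma-counted, and IC50 came from a four-parameter curve fit. Specific activity of the radiolabeled peptide was >1400 Ci/mmol.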

Row | IC50 | Compound
1 | 9.9 nM | C[C@@H](O)[C@H](NC(=O)[C@H]1CSSC[C@H](NC(=O)[C@@H](Cc2ccccc2)/N=C(/S)Nc2ccc3c(c2)C(=O)OC32c3ccc(O)cc3Oc3cc(O)ccc32)C(=O)N[C@@H](Cc2ccc(O)cc2)C(=O)N[C@H](Cc2c[nH]c3ccccc23)C(=O)N[C@@H](CCCCN)C(=O)N[C@H]([C@@H](C)O)C(=O)N1)C(=O)O
2 | > 1000 nM | C[C@@H](O)[C@H](NC(=O)[C@H]1CSSC[C@H](NC(=O)[C@@H](Cc2ccccc2)NC(=O)CC/N=C(\S)Nc2ccc3c(c2)C(=O)OC32c3ccc(O)cc3Oc3cc(O)ccc32)C(=O)N[C@@H](Cc2ccc(O)cc2)C(=O)N[C@H](Cc2c[nH]c3ccccc23)C(=O)N[C@@H](CCCCN)C(=O)N[C@H]([C@@H](C)O)C(=O)N1)C(=O)O
3 | 187.8 nM | C[C@@H](O)[C@H](NC(=O)[C@H]1CSSC[C@H](NC(=O)[C@@H](Cc2ccccc2)NC(=O)C(N)CCCC/N=C(\S)Nc2ccc3c(c2)C(=O)OC32c3ccc(O)cc3Oc3cc(O)ccc32)C(=O)N[C@@H](Cc2ccc(O)cc2)C(=O)N[C@H](Cc2c[nH]c3ccccc23)C(=O)N[C@@H](CCCCN)C(=O)N[C@H]([C@@H](C)O)C(=O)N1)C(=O)O (stereo partly specified)
4 | 6.4 nM | C[C@@H](O)[C@H](NC(=O)[C@H]1CSSC[C@H](NC(=O)[C@@H](Cc2ccccc2)NC(=O)C(CCCCN)/N=C(\S)Nc2ccc3c(c2)C(=O)OC32c3ccc(O)cc3Oc3cc(O)ccc32)C(=O)N[C@@H](Cc2ccc(O)cc2)C(=O)N[C@H](Cc2c[nH]c3ccccc23)C(=O)N[C@@H](CCCCN)C(=O)N[C@H]([C@@H](C)O)C(=O)N1)C(=O)O (stereo partly specified)

Continued, compound first:

Row | Compound | IC50
5 | C[C@@H](O)[C@H](NC(=O)[C@H]1CSSC[C@H](NC(=O)[C@@H](Cc2ccccc2)NC(=O)C(CCCC/N=C(/S)Nc2ccc3c(c2)C(=O)OC32c3ccc(O)cc3Oc3cc(O)ccc32)NC(=O)CN2CCN(CC(=O)O)CCN(CC(=O)O)CCN(CC(=O)O)CC2)C(=O)N[C@@H](Cc2ccc(O)cc2)C(=O)N[C@H](Cc2c[nH]c3ccccc23)C(=O)N[C@@H](CCCCN)C(=O)N[C@H]([C@@H](C)O)C(=O)N1)C(=O)O (stereo partly specified) | 10.3 nM
6 | C[C@@H](O)[C@H](NC(=O)[C@H]1CSSC[C@H](NC(=O)[C@@H](Cc2ccccc2)NC(=O)CN(CCN(CCN(CC(=O)O)CC(=O)O)CC(=O)O)CC(=O)O)C(=O)N[C@@H](Cc2ccc(O)cc2)C(=O)N[C@H](Cc2c[nH]c3ccccc23)C(=O)N[C@@H](CCCCN)C(=O)N[C@H]([C@@H](C)O)C(=O)N1)C(=O)O | 1.9 nM
7 | C[C@@H](O)[C@@H](CO)NC(=O)[C@H]1CSSC[C@H](NC(=O)[C@H](N)Cc2ccccc2)C(=O)N[C@@H](Cc2ccc(O)cc2)C(=O)N[C@H](Cc2c[nH]c3ccccc23)C(=O)N[C@@H](CCCCN)C(=O)N[C@H]([C@@H](C)O)C(=O)N1 | 0.4 nM
8 | C[C@@H](O)[C@H](NC(=O)[C@H]1CSSC[C@H](NC(=O)[C@H](N)Cc2ccccc2)C(=O)N[C@@H](Cc2ccc(O)cc2)C(=O)N[C@H](Cc2c[nH]c3ccccc23)C(=O)N[C@@H](CCCCN)C(=O)N[C@H]([C@@H](C)O)C(=O)N1)C(=O)O | 0.6 nM
9 | C[C@@H](O)[C@H](NC(=O)[C@H]1CSSC[C@H](NC(=O)[C@@H](Cc2ccccc2)NC(=O)C(CCCC/N=C(\S)Nc2ccc3c(c2)C(=O)OC32c3ccc(O)cc3Oc3cc(O)ccc32)NC(=O)CN(CCN(CCN(CC(=O)O)CC(=O)O)CC(=O)O)CC(=O)O)C(=O)N[C@@H](Cc2ccc(O)cc2)C(=O)N[C@H](Cc2c[nH]c3ccccc23)C(=O)N[C@@H](CCCCN)C(=O)N[C@H]([C@@H](C)O)C(=O)N1)C(=O)O (stereo partly specified) | 10.3 nM
10 | C[C@@H](O)[C@H](NC(=O)[C@H]1CSSC[C@H](NC(=O)[C@@H](Cc2ccccc2)NC(=O)C(CCCCNC(=O)CN(CCN(CCN(CC(=O)O)CC(=O)O)CC(=O)O)CC(=O)O)/N=C(\S)Nc2ccc3c(c2)C(=O)OC32c3ccc(O)cc3Oc3cc(O)ccc32)C(=O)N[C@@H](Cc2ccc(O)cc2)C(=O)N[C@H](Cc2c[nH]c3ccccc23)C(=O)N[C@@H](CCCCN)C(=O)N[C@H]([C@@H](C)O)C(=O)N1)C(=O)O (stereo partly specified) | 71.3 nM
11 | C[C@@H](O)[C@H](NC(=O)[C@H]1CSSC[C@H](NC(=O)[C@@H](Cc2ccccc2)NC(=O)CNC(=O)[C@H](CO)NC(=O)CNC(=S)Nc2ccc3c(c2)C(=O)OC32c3ccc(O)cc3Oc3cc(O)ccc32)C(=O)N[C@@H](Cc2ccc(O)cc2)C(=O)N[C@H](Cc2c[nH]c3ccccc23)C(=O)N[C@@H](CCCCN)C(=O)N[C@H]([C@@H](C)O)C(=O)N1)C(=O)O | 285.2 nM
